Assay results reported in ChEMBL document CHEMBL5724801, “EUbOPEN Chemogenomics Library - Multiplex” (2024).
Values joined by “and” are separate entries in the source; they are usually repeats but may differ in a detail not shown here. Identical values can stand only once.

Tested on: U2OS
Assay: Multiplex assay against U2OS
Format: toxicity, cell-based
Settings: human
Procedure, shortened: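 Live cells were stained at seeding with Hoechst33342, BioTracker Green Microtubule Cytoskeleton Dye, MitoTracker Red and Annexin V Alexa Fluor 680. Following compound addition, they were imaged on a CQ1 microscope at 37°C and 5% CO2 and gated by CellPathfinder machine learning into Hoechst high-intensity objects or normal cells, with normal cells split into healthy, pyknosed or fragmented nuclei and pyknosed cells into mitotic or apoptotic. Tubulin, mitochondrial-mass and membrane-permeability phenotypes are per cents of healthy-nucleus cells.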

[1] = 12 h, 1 µM, compound concentration 1 uM
[2] = 12 h, 10 µM, compound concentration 10 uM
[3] = 24 h, 1 µM, compound concentration 1 uM
[4] = 24 h, 10 µM, compound concentration 10 uM
[5] = 48 h, 1 µM, compound concentration 1 uM
[6] = 48 h, 10 µM, compound concentration 10 uM

O=C1CSC(=O)N1C(CCc1ccncc1)COc1ccc(-c2cccc([N+](=O)[O-])c2)cc1 (centres undefined)
Population Apoptotic (%) [1]: 46.67% and 30.43% | Population Fragmented Nuclei (%) [1]: 1.68% and 1.25% | Population Healthy Nuclei (%) [1]: 91.11% and 84.38% | Population Hoechst High Intensity Objects (%) [1]: 0% and 0.62% | Population Membrane Permeable-Phenotype (%) [1]: 0.26% and 4.44% | Population Mitochondria Different-Phenotype (%) [1]: 0.26% and 9.63% | Population Mitotic Cells (%) [1]: 53.33% and 69.57% | Population Normal (%) [1]: 100% and 99.38% | Population Pyknosed Nuclei (%) [1]: 7.21% and 14.37% | Population Tubulin-Different-Phenotype (%) [1]: 1.58% and 2.22% | Total Cell Count [1]: 416 and 161 | Population Apoptotic (%) [2]: 42.24% and 24.39% | Population Fragmented Nuclei (%) [2]: 2.2% and 3.42% | Population Healthy Nuclei (%) [2]: 69.51% and 68.49% | Population Hoechst High Intensity Objects (%) [2]: 0.24% and 0% | Population Membrane Permeable-Phenotype (%) [2]: 53.68% and 77% | Population Mitochondria Different-Phenotype (%) [2]: 42.11% and 86% | Population Mitotic Cells (%) [2]: 57.76% and 75.61% | Population Normal (%) [2]: 99.76% and 100% | Population Pyknosed Nuclei (%) [2]: 28.29% and 28.08% | Population Tubulin-Different-Phenotype (%) [2]: 96.84% and 85% | Total Cell Count [2]: 411 and 146 | Population Apoptotic (%) [3]: 40.38% and 40% | Population Fragmented Nuclei (%) [3]: 0.93% and 1.52% | Population Healthy Nuclei (%) [3]: 89.44% and 80.81% | Population Hoechst High Intensity Objects (%) [3]: 0.18% and 0% | Population Membrane Permeable-Phenotype (%) [3]: 0.62% and 1.88% | Population Mitochondria Different-Phenotype (%) [3]: 0.41% and 10% | Population Mitotic Cells (%) [3]: 59.62% and 60% | Population Normal (%) [3]: 99.82% and 100% | Population Pyknosed Nuclei (%) [3]: 9.63% and 17.68% | Population Tubulin-Different-Phenotype (%) [3]: 1.45% and 0.62% | Total Cell Count [3]: 541 and 198 | Population Apoptotic (%) [4]: 50% and 31.58% | Population Fragmented Nuclei (%) [4]: 2.96% and 3.38% | Population Healthy Nuclei (%) [4]: 68.34% and 70.95% | Population Hoechst High Intensity Objects (%) [4]: 0.23% and 0% | Population Membrane Permeable-Phenotype (%) [4]: 43% and 73.33% | Population Mitotic Cells (%) [4]: 50% and 68.42% | Population Normal (%) [4]: 99.77% and 100% | Population Pyknosed Nuclei (%) [4]: 28.7% and 25.68% | Population Tubulin-Different-Phenotype (%) [4]: 96.67% and 89.52% | Total Cell Count [4]: 440 and 148 | Population Apoptotic (%) [5]: 43.9% and 44.68% | Population Fragmented Nuclei (%) [5]: 2.54% and 3.2% | Population Healthy Nuclei (%) [5]: 89.11% and 83.14% | Population Hoechst High Intensity Objects (%) [5]: 0% | Population Membrane Permeable-Phenotype (%) [5]: 1.6% and 1.75% | Population Mitochondria Different-Phenotype (%) [5]: 0.34% and 6.64% | Population Mitotic Cells (%) [5]: 56.1% and 55.32% | Population Normal (%) [5]: 100% | Population Pyknosed Nuclei (%) [5]: 8.34% and 13.66% | Population Tubulin-Different-Phenotype (%) [5]: 1.94% and 1.75% | Total Cell Count [5]: 983 and 344 | Population Apoptotic (%) [6]: 60.54% and 58.93% | Population Fragmented Nuclei (%) [6]: 4.41% and 4.12% | Population Healthy Nuclei (%) [6]: 68.57% and 62.94% | Population Hoechst High Intensity Objects (%) [6]: 0.18% and 0% | Population Membrane Permeable-Phenotype (%) [6]: 31.1% and 67.29% | Population Mitotic Cells (%) [6]: 39.46% and 41.07% | Population Normal (%) [6]: 99.82% and 100% | Population Pyknosed Nuclei (%) [6]: 27.02% and 32.94% | Population Tubulin-Different-Phenotype (%) [6]: 82.84% and 74.77%

N#Cc1ccnc(Nc2cc(C3CCN(C4COC4)CC3)cc(N3CCC(F)(F)C3)n2)c1
Population Apoptotic (%) [1]: 40.82% and 36.11% | Population Fragmented Nuclei (%) [1]: 3.13% and 0.79% | Population Healthy Nuclei (%) [1]: 84.07% and 70.87% | Population Hoechst High Intensity Objects (%) [1]: 0% | Population Membrane Permeable-Phenotype (%) [1]: 3.11% and 2.22% | Population Mitochondria Different-Phenotype (%) [1]: 0.62% and 8.89% | Population Mitotic Cells (%) [1]: 59.18% and 63.89% | Population Normal (%) [1]: 100% | Population Pyknosed Nuclei (%) [1]: 12.79% and 28.35% | Population Tubulin-Different-Phenotype (%) [1]: 4.35% and 2.22% | Population Apoptotic (%) [2]: 46.67% and 38.95% | Population Fragmented Nuclei (%) [2]: 9.07% and 13.15% | Population Healthy Nuclei (%) [2]: 64.38% and 42.25% | Population Hoechst High Intensity Objects (%) [2]: 0% | Population Membrane Permeable-Phenotype (%) [2]: 7.56% and 17.78% | Population Mitotic Cells (%) [2]: 53.33% and 61.05% | Population Normal (%) [2]: 100% | Population Pyknosed Nuclei (%) [2]: 26.55% and 44.6% | Population Tubulin-Different-Phenotype (%) [2]: 73.88% and 62.22% | Total Cell Count [2]: 452 and 213 | Population Apoptotic (%) [3]: 47.06% and 53.12% | Population Fragmented Nuclei (%) [3]: 3.81% and 2.05% | Population Healthy Nuclei (%) [3]: 82.57% and 76.03% | Population Hoechst High Intensity Objects (%) [3]: 0% | Population Membrane Permeable-Phenotype (%) [3]: 2.18% and 6.31% | Population Mitochondria Different-Phenotype (%) [3]: 0.49% and 8.11% | Population Mitotic Cells (%) [3]: 52.94% and 46.88% | Population Normal (%) [3]: 100% | Population Pyknosed Nuclei (%) [3]: 13.63% and 21.92% | Population Tubulin-Different-Phenotype (%) [3]: 2.67% and 3.6% | Population Apoptotic (%) [4]: 51.37% and 67.97% | Population Fragmented Nuclei (%) [4]: 11.21% and 9% | Population Healthy Nuclei (%) [4]: 50.11% and 30.33% | Population Hoechst High Intensity Objects (%) [4]: 0% and 0.47% | Population Membrane Permeable-Phenotype (%) [4]: 6.75% and 10.94% | Population Mitochondria Different-Phenotype (%) [4]: 21.94% and 51.56% | Population Mitotic Cells (%) [4]: 48.63% and 32.03% | Population Normal (%) [4]: 100% and 99.53% | Population Pyknosed Nuclei (%) [4]: 38.69% and 60.66% | Population Tubulin-Different-Phenotype (%) [4]: 58.65% and 40.62% | Total Cell Count [4]: 473 and 212 | Population Apoptotic (%) [5]: 55.7% and 66.67% | Population Fragmented Nuclei (%) [5]: 3.56% and 4.98% | Population Healthy Nuclei (%) [5]: 85.19% and 78.61% | Population Hoechst High Intensity Objects (%) [5]: 0.14% and 0% | Population Membrane Permeable-Phenotype (%) [5]: 1.84% and 5.06% | Population Mitochondria Different-Phenotype (%) [5]: 0.67% and 6.33% | Population Mitotic Cells (%) [5]: 44.3% and 33.33% | Population Normal (%) [5]: 99.86% and 100% | Population Pyknosed Nuclei (%) [5]: 11.25% and 16.42% | Population Tubulin-Different-Phenotype (%) [5]: 3.01% and 2.53% | Population Apoptotic (%) [6]: 68.72% and 75.36% | Population Fragmented Nuclei (%) [6]: 9.35% and 11.35% | Population Healthy Nuclei (%) [6]: 37.83% and 28.38% | Population Hoechst High Intensity Objects (%) [6]: 0.22% and 0% | Population Mitochondria Different-Phenotype (%) [6]: 37.93% and 24.62% | Population Mitotic Cells (%) [6]: 31.28% and 24.64% | Population Normal (%) [6]: 99.78% and 100% | Population Pyknosed Nuclei (%) [6]: 52.83% and 60.26% | Population Tubulin-Different-Phenotype (%) [6]: 56.9% and 30.77% | Total Cell Count [6]: 461 and 229
